Active and inactive are the calls of the source.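 Rule for the calls, unless noted: active = fluorescence slope after compound addition differing from the mean of all screened samples at 99.7% confidence, in either direction; inactive = the rest.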
Legend:
[1] = inhibitors of TNFa-induced NFkB p65 translocation, primary screen, imaging, HUVEC, MLSMR starter and 10KST1 sets (AID 438;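 active = inhibition above 20% together with a positive visual image hit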;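 note: compound added about 3h40 before a 20 min TNFalpha stimulation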;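 for inhibition: signal is the nuclear over cytoplasmic p65 intensity ratio per well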); conditions: HUVEC TNFa-induced p65 nuclear translocation; cell count: measured here: nuclei count (cytotoxicity indicator), at 2.08 µM; inhibition: at 2 µM, stronger effect = higher value, 0% TNFa-plus-vehicle, 100% no-TNFa wells
[2] = endothelial E-selectin expression blockers – imaging, HUVEC, immunofluorescence, MLSMR starter and 10KST1 sets, primary screen (AID 487;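 active = visually confirmed hit in the image check and inhibition above 20%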;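 for inhibition: signal is fraction of cell area covered by stained E-selectin grains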;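 for nuclei count: 100% = median nuclei count of all wells on the same plate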); conditions: HUVEC TNFalpha-induced E-selectin immunofluorescence imaging, at 2 µM; inhibition: stronger effect = higher value; nuclei count: measured here: cell number, toxicity
[3] = Primary imaging screen for DUSP6 inhibitors that restore phospho-Erk in transfected HeLa cells, chemical complementation (AID 609;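 active = compounds giving at least 50% inhibition in the cell-based MKP-3 phosphatase rescue imaging test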;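 for inhibition: phospho-Erk level distribution per well compared with pooled transfected vehicle control wells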); conditions: HeLa MKP-3 transfected, phospho-Erk imaging KS statistic, at 10 µM, cells stimulated with TPA for 15 min
[4] = biological target: Dual specificity protein phosphatase 6 (Homo sapiens) (UniProt Q16828); assay: as above; conditions: HeLa MKP-3 transfected, phospho-Erk imaging KS statistic; at 10 µM; stronger effect = higher value; cells stimulated with TPA for 15 min
Sequence of Dual specificity protein phosphatase 6 (Homo sapiens) (Q16828 whole entry, looked up): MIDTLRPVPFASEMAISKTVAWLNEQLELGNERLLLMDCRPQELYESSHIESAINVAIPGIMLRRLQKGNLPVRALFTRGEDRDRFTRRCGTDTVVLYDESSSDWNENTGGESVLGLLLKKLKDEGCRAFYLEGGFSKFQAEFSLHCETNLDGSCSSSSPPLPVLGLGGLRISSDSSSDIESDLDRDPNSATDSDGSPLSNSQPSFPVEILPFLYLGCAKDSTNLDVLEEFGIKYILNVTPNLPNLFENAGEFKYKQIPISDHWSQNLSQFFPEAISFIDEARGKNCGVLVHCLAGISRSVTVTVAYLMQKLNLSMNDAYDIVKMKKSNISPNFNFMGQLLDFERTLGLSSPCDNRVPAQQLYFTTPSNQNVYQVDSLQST

[5] = biological target: Voltage-gated potassium channel subunit beta-2 (Rattus norvegicus) (UniProt P62483); assay: inhibitors of rat Kvbeta2 reductase activity – biochemical, NADPH fluorescence, primary screen (AID 622;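 active = fluorescence slope higher than the sample average by over 3 SD, cut at about -0.22 in these data, passing the limit was not always enough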;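 note: slope of raw intensity against log time taken from 70 to 1610 s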); conditions: recombinant KvBeta, 4-cyanobenzaldehyde reduction, at 10 µM, stronger effect = higher value
Sequence of Voltage-gated potassium channel subunit beta-2 (Rattus norvegicus) (P62483 whole entry, looked up): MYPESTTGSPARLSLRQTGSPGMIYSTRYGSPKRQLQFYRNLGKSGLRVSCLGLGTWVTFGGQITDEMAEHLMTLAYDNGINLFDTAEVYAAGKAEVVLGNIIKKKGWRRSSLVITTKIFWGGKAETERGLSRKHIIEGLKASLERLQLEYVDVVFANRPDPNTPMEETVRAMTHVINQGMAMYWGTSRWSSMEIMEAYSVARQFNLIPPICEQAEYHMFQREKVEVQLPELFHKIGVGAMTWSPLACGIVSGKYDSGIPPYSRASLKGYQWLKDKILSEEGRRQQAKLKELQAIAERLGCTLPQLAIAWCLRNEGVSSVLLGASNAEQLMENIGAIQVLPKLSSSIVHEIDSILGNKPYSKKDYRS

[6] = biological target: Voltage-gated potassium channel subunit beta-2 (Rattus norvegicus) (UniProt P62483); assay: enhancers of rat Kvbeta2 NADPH turnover – biochemical, NADPH fluorescence, primary screen (AID 623;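 active = NADPH fluorescence slope more negative than the mean of all samples by about 3 SD, 99.7% confidence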;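 note: fluorescence intensity change per second fitted from 20 to 320 s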); conditions: Recombinant KvBeta, NADPH fluorescence decrease slope, 10 min; at 10 µM; stronger effect = lower value
[7] = biological target: Alpha-2C adrenergic receptor (Homo sapiens) (UniProt P18825); assay: compounds altering alpha2C-coupled GIRK flux – cell-based, HEK293 alpha2C/GIRK1/2, thallium flux, primary screen (AID 624); conditions: thallium flux BTC fluorescence, at 10 µM, actives lie on both sides;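 note: slope of fluorescence ratio to pre-addition baseline per second over 15 to 24 s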
Sequence of Alpha-2C adrenergic receptor (Homo sapiens) (P18825 whole entry, looked up): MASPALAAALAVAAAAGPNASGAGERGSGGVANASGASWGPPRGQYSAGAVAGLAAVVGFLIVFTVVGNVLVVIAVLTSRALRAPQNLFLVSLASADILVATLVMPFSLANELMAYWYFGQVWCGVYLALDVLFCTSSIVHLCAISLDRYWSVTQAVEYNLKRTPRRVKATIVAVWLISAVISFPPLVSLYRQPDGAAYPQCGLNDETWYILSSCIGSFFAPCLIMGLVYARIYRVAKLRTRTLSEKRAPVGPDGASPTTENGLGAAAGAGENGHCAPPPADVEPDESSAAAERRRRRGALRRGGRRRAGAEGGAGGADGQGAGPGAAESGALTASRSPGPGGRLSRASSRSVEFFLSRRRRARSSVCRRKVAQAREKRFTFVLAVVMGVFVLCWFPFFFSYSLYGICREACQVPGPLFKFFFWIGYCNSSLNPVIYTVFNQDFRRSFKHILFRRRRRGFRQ

[8] = inhibitors of larval lipid processing in zebrafish, primary screen, whole organism, PED6 fluorescence, gall bladder and intestine (AID 686;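 active = a full or partial loss of lipid-probe fluorescence in the fish gall bladder, intestine or both, judged by eye; inactive = no fluorescence loss, or compound toxic to the fish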;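 note: larvae 5 to 7 days old with five fish per well; signal comes from phospholipase A2 cleavage of quenched PED6 carried via bile; overnight exposure to compound and PED6 before scoring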); conditions: Zebrafish larvae PED6 lipid processing, fluorescence scoring; screened at 20 µM (by protocol)
Summary of the method: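 Doses: 20 µM single dose. Test system: live zebrafish larvae aged 5-7 days, whole organism. Quantity: five larvae per well. Measured by: By-eye fluorescence microscopy. Reagent: ingested quenched lipid PED6 at 100 nM. Read-out: visual per-well fluorescence inhibition score. Times: overnight exposure of larvae to compound plus PED6.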

[9] = loss of swimming-algae plug formation – whole organism, Chlamydomonas reinhardtii, WT vs cilia-less mutant, absorbance, 96-well, primary screen (AID 463189;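 active = inhibition at or above 50% relative to wild type and mutant plate controls; inactive = inhibition below 50%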;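 note: 0% = wild type cc124 cells in DMSO and 100% = ciliumless bld1 mutant cells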); conditions: Chlamydomonas reinhardtii gravitaxis, OD600 absorbance, 2 days; at 10 µM; stronger effect = higher value
[10] = measured here: cell density z-score
[11] = measured here: nuclear c-Myc green intensity z-score
[12] = measured here: nuclear pErk red intensity z-score, stronger effect = higher value

| SMILES | cell count [1] | inhibition [1] | inhibition [2] | nuclei count [2] | z-score [3, 10] | z-score [3, 11] | z-score [3, 12] | inhibition [4] | fluorescence slope [5] | NADPH fluorescence slope [6] | slope [7] | outcome [8] | inhibition [9] |
| --- | --- | --- | --- | --- | --- | --- | --- | --- | --- | --- | --- | --- | --- |
| Cc1cc(C)n(C(=O)CSc2nc3ccccc3o2)n1 | 551 | -6.6% (inactive) | -100% (inactive) | 138% | 0.355 | 0.587 | 0.0282 | 19.8% (inactive) | -0.488 (inactive) | -4.3e-05 (inactive) | 0.00455 (inactive) | inactive | 25.1% (inactive) |
| Oc1ccc(C=Nc2ccc3ncccc3c2)c(O)c1 | 490 | -5.8% (inactive) | -113% (inactive) | 117% | 1.18 | -0.733 | -0.981 | 3.66% (inactive) | -0.477 (inactive) | -3.5e-05 (inactive) | 0.00388 (inactive) | inactive | -13.6% (inactive) |
| CCCCCCc1cc2cc(C(=O)NC)c(=N)oc2cc1O | 346 | -2% (inactive) | -68.8% (inactive) | 90.1% | -0.814 | 2.52 | -2.41 | 13.2% (inactive) | -0.446 (inactive) | -6.7e-05 (inactive) | 0 (inactive) | inactive | -9.65% (inactive) |
| CN(C)c1nc2n(c(=S)n1)CCS2 | 604 | -3.2% (inactive) | -204% (inactive) | 109% | -0.355 | -0.0746 | 0.173 | 16.1% (inactive) | -0.409 (inactive) | -2e-05 (inactive) | 0.00562 (inactive) | inactive | -16.2% (inactive) |
| N#CC1=C(N)N2C(=C(C#N)C1c1ccccc1)Sc1ccccc12 (stereo not given) | 653 | -14.8% (inactive) | 9.7% (inactive) | 116% | 1.49 | -0.461 | -0.35 | 17.7% (inactive) | -0.452 (inactive) | -9.4e-06 (inactive) | 0.0107 (inactive) | inactive | 44.9% (inactive) |
| Cc1cccc(C)c1OCC(O)CNS(=O)(=O)c1ccccc1C(=O)N1CCCCC1 (stereo not given) | 512 | 5.4% (inactive) | -148% (inactive) | 171% | -0.797 | 2.33 | 0.877 | -3.95% (inactive) | -0.36 (inactive) | -7e-05 (inactive) | 0.00455 (inactive) | inactive | -6.87% (inactive) |
| CC(=O)Nc1cc2c(cc1Br)OCCO2 | 524 | -18.7% (inactive) | -80.8% (inactive) | 169% | -0.0183 | 1.62 | -0.826 | 16.1% (inactive) | -0.519 (inactive) | -3.4e-05 (inactive) | 0.00516 (inactive) | inactive | 33.1% (inactive) |
| O=C(C1=C(O)C(=O)N(CCN2CCOCC2)C1c1cccnc1)c1cc2ccccc2o1 (stereo not given) | 451 | 4.1% (inactive) | -45.7% (inactive) | 168% | -0.44 | 2.22 | 0.434 | 15% (inactive) | -0.41 (inactive) | -6.5e-05 (inactive) | 0.00612 (inactive) | inactive | -5.22% (inactive) |
| CCOc1ccc(Br)cc1CC(=O)O | 280 | -20.4% (inactive) | -108% (inactive) | 90.5% | -0.00622 | -0.788 | -0.945 | 14% (inactive) | -0.486 (inactive) | -0.000116 (inactive) | 0.00651 (inactive) | inactive | -8.79% (inactive) |
| CCOC(=O)CSc1nc(NC#N)nc(N(CC)CC)n1 | 650 | -7.6% (inactive) | -42.9% (inactive) | 165% | -0.121 | -0.374 | -1.34 | 13.2% (inactive) | -0.51 (inactive) | -9.5e-05 (inactive) | 0.0053 (inactive) | inactive | -12.7% (inactive) |
| CCCc1cc(-n2ccnc2C)n2c(nc3ccccc32)c1C#N | 536 | -42.1% (inactive) | -109% (inactive) | 153% | -0.822 | -0.981 | 0.35 | -15% (inactive) | -0.415 (inactive) | -3.2e-05 (inactive) | 0.00567 (inactive) | inactive | 4.33% (inactive) |
| COc1ccccc1N1CCN(C(=O)c2c(C)cc(=O)oc2C)CC1 | 275 | -1.5% (inactive) | -18.9% (inactive) | 95.9% | -0.53 | 2.24 | -0.762 | 11.4% (inactive) | -0.461 (inactive) | -8.2e-05 (inactive) | 0.00477 (inactive) | inactive | -9.22% (inactive) |
| CCc1c(C(=O)O)[nH]c2ccc(Br)cc12 | 581 | -1.8% (inactive) | -21.7% (inactive) | 171% | -0.258 | -0.825 | 2.03 | -7.01% (inactive) | -0.367 (inactive) | -5.4e-05 (inactive) | 0.00495 (inactive) | inactive | -2.83% (inactive) |
| CN(C)c1ccc(C2C3C(=O)N(c4ccc(C(=O)O)cc4)C(=O)C3ON2c2ccccc2)cc1 (stereo not given) | 491 | -9.3% (inactive) | -30.7% (inactive) | 148% | -0.854 | -1.46 | 0.576 | -13.3% (inactive) | -0.506 (inactive) | -3.3e-05 (inactive) | 0.00498 (inactive) | inactive | 13% (inactive) |
| Cc1cccn2c(=O)c3cc(C#N)c(=N)n(Cc4ccncc4)c3nc12 | 604 | -18.3% (inactive) | -96.5% (inactive) | 165% | 0.463 | -1.24 | 0.303 | -4.27% (inactive) | -0.479 (inactive) | -4.2e-05 (inactive) | 0.00367 (inactive) | inactive | -9.33% (inactive) |
| CCCC(=O)Nn1cnc2c(c1=O)C1(CCCC1)Cc1ccccc1-2 | 558 | -2.6% (inactive) | -157% (inactive) | 108% | -0.794 | -0.594 | -0.952 | 11.9% (inactive) | -0.327 (inactive) | 2.7e-05 (inactive) | 0.00422 (inactive) | inactive | -19.9% (inactive) |
| Cc1ccc(N(CC(=O)O)C2SC(=O)NC2=O)cc1 (stereo not given) | 529 | -12.4% (inactive) | -72.5% (inactive) | 142% | 0.0556 | 0.578 | -1.85 | 18.2% (inactive) | -0.507 (inactive) | -2.2e-05 (inactive) | 0.00492 (inactive) | inactive | 31.2% (inactive) |
| COc1ccc(-c2cc3nc4n(c(=O)c3s2)CCOC4)cc1 | 561 | -7.1% (inactive) | 30.7% (inactive) | 157% | -0.862 | -0.643 | -0.319 | -5.26% (inactive) | -0.185 (inactive) | -1.6e-05 (inactive) | 0.0053 (inactive) | inactive | 7.02% (inactive) |
| O=C(CNC1=NCCC1)c1ccc2c(c1)OCCO2 | 488 | -10.2% (inactive) | -73% (inactive) | 161% | -0.692 | -1.12 | -0.547 | 28.6% (inactive) | -0.485 (inactive) | -0.000113 (inactive) | 0.006 (inactive) | inactive | -8.59% (inactive) |
| COc1ccc(OC)c2c1CCC2=O | 434 | -0.5% (inactive) | 3.9% (inactive) | 102% | -0.357 | -1.08 | -0.0279 | -1.12% (inactive) | -0.0756 (inactive) | 8.5e-06 (inactive) | 0.00599 (inactive) | inactive | 9.78% (inactive) |
| Cc1cc(=O)n2[nH]cnc2n1 | 517 | -4.6% (inactive) | -138% (inactive) | 125% | 1.56 | -0.453 | -0.845 | 5.57% (inactive) | -0.502 (inactive) | -0.000147 (inactive) | 0.00471 (inactive) | inactive | -0.839% (inactive) |
| COCCNc1cc(C)c(C#N)c2nc3ccccc3n12 | 564 | 2.6% (inactive) | -78.8% (inactive) | 108% | -2.44 | 1.04 | -1.31 | 13.9% (inactive) | -0.383 (inactive) | 1.2e-06 (inactive) | 0.00535 (inactive) | inactive | -12.3% (inactive) |
| Cc1nn(-c2ccccc2)c2c1C(c1ccc(F)cc1F)C(C#N)=C(N)O2 (stereo not given) | 611 | -19.6% (inactive) | 17.2% (inactive) | 184% | 0.29 | -0.619 | 0.392 | 19.1% (inactive) | -0.41 (inactive) | -2.3e-05 (inactive) | 0.00636 (inactive) | inactive | 18.8% (inactive) |
| COc1ccc2[nH]c(C)c(C(=O)CN3CCN(C(=O)c4ccco4)CC3)c2c1 | 567 | -7.1% (inactive) | -4.8% (inactive) | 165% | -1.11 | -0.714 | 0.0705 | -7.01% (inactive) | -0.311 (inactive) | -8.4e-06 (inactive) | 0.00523 (inactive) | inactive | -1.6% (inactive) |
| CC1(C)Cc2c(sc3[nH]c(=S)n(Cc4ccco4)c(=O)c23)CO1 | 541 | -15.5% (inactive) | -74.4% (inactive) | 117% | -0.898 | -0.375 | -0.762 | -2.69% (inactive) | -0.361 (inactive) | 2.2e-05 (inactive) | 0.0124 (active) | inactive | -12.6% (inactive) |
